Measured values collected from several papers.
Each line is one published result; the experiments were not run side by side.
Target: Serine/threonine-protein kinase 3 (STK3, Homo sapiens, UniProt Q13188)
Residues used in one study (Q13188 1-491): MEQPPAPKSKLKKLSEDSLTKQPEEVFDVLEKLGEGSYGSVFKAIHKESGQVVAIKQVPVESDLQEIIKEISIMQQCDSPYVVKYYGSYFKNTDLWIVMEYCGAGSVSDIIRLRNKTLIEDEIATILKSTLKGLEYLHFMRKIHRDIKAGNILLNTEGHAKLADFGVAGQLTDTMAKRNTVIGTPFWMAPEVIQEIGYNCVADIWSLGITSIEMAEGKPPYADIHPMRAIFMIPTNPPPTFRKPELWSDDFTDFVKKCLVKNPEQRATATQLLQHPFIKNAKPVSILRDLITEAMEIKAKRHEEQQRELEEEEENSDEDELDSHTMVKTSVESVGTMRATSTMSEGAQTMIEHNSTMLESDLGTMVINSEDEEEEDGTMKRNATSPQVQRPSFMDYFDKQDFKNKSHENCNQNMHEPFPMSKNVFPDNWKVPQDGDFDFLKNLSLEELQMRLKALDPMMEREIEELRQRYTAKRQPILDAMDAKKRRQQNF

C=CC(=O)N1CCC(C(=O)NCC(=O)N2CCN(c3nc(-c4cnc(N)nc4C(F)F)nc(N4CCOCC4)n3)CC2)CC1
remaining binding (binding; competition with immobilised ligand; 1 µM): 97%

O=C(NCC1CCOCC1)c1n[nH]cc1NC(=O)c1c(F)cccc1F
remaining binding (binding; competition with immobilised ligand; 1 µM): 89%

c1cnn2ncc(-c3ccnc(N4CCC45COC5)n3)c2c1
remaining binding (binding; 1 µM): 81%

Cc1cnc(Nc2ccc(C(=O)N3CCC(N4CCCC4)CC3)cc2)nc1-c1cc2ccccc2s1
remaining binding (binding; competition with immobilised ligand; 1 µM): 75%

O=C(Nc1cccnn1)N1CC(C/C=C/c2cncc(Oc3ccc(C(F)(F)F)cn3)n2)C1
remaining binding (cell-free assay; competition with immobilised ligand; 1 µM): 80%

Nc1ncc2c(n1)-c1c([nH]c3ccc(C#CC4CC4)cc13)CCCC2
remaining binding (binding; competition with immobilised ligand; 1 µM): 87%

O=C(c1ccc(Nc2ncc(Cl)c(-c3ccc(Cl)s3)n2)cc1)N1CCC(N2CCCC2)CC1
remaining binding (binding; competition with immobilised ligand; 1 µM): 16%

N[C@H]1CCN(c2nccc(-c3cnn4ncccc34)n2)C1
remaining binding (binding; 1 µM): 100%

COc1ncc2cc3ccccc3nc2c1C#N
remaining binding (cell-free assay; competition with immobilised ligand; 5 µM): 99%

C[C@H]1CCN(c2nccc(-c3cnn4ncccc34)n2)C1
remaining binding (binding; 1 µM): 92%

O=C(NCCCN1CCOCC1)c1ccc(Nc2nccc(-c3cc4ccccc4s3)n2)cc1
remaining binding (binding; competition with immobilised ligand; 1 µM): 88%

C[C@H](c1ccnc(Nc2nc3ccc(-c4cc(N(C)C)ncn4)cc3[nH]2)c1)N1CCN(C(=O)CC(F)(F)F)CC1
remaining binding (cell-free assay; competition with immobilised ligand; 0.1 µM): 93%

CN(c1nccc(-c2cnn3ncccc23)n1)C1CC1
remaining binding (binding; 1 µM): 98%

CC(=O)Nc1c(C(C)=O)c(=O)n(C)c2nc(-c3ccc(Cl)cc3Cl)c(-c3ccc(Cl)cc3)cc12
remaining binding (cell-free assay; competition with immobilised ligand; 1 µM): 100%

CCN1CCN(Cc2ccc(C(=O)Nc3ccc(C)c(Oc4ccc5c(c4)CC(=O)N5)c3)cc2C(F)(F)F)CC1
remaining binding (binding; competition with immobilised ligand; 1 µM): 14%

COc1cnc(Nc2cccc(S(N)(=O)=O)c2)nc1N1CCN(c2ccccc2)C(=O)C1
remaining binding (binding; competition with immobilised ligand; 1 µM): 98%

CN(c1ccnc(CNc2nc(Nc3ccc4c(c3)CC(=O)N4)ncc2C(F)(F)F)n1)S(C)(=O)=O
remaining binding (cell-free assay; competition with immobilised ligand; 1 µM): 46%

c1cncc(-c2cccc(Nc3nccc(NC4CCCCC4)n3)c2)c1
remaining binding (binding; competition with immobilised ligand; 10 µM): 12%

CN(CCCC(F)(F)F)c1nccc(-c2cnn3ncccc23)n1
remaining binding (binding; 1 µM): 100%

CNC(=O)Nc1ccc2c(c1)[C@@]1(CC2)OC(=O)N(CC(=O)N(Cc2ccc(F)cc2)[C@@H](C)C(F)(F)F)C1=O
remaining binding (cell-free assay; competition with immobilised ligand; 1 µM): 97%

CN(C)c1nccc(-c2cnn3ncccc23)n1
remaining binding (binding; 1 µM): 100%

CC(C)(O)c1cncc(-c2nc3ccc(F)cc3n2C2CC2)c1
remaining binding (cell-free assay; competition with immobilised ligand; 1 µM): 100%
